The source of these data is ChEMBL document CHEMBL4359813, “Synthesis and antimycobacterial activity of imidazo[1,2-b][1,2,4,5]tetrazines” (2019).

What all share (format): functional, organism-based
Test [1] concerns Mycolicibacterium smegmatis. Put plainly: Antimycobacterial activity against Mycobacterium smegmatis atR9 assessed as decrease in drug resistance development at 10 ug/disc after 2 to 3 days by paper disc method. An outline of the steps:
(§1)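 Drug-resistant M. smegmatis mc2 155 mutants, isolated on M290 agar with 3.5-4× MIC of compound and resistance re-confirmed, grown in Middlebrook 7H9 (OADC, 0.1% Tween-80, 0.4% glycerol) to OD600 1.2. Diluted 1:9:10 culture:water:M290 and poured as top layer on M290 agar. Impregnated paper discs applied; 37 °C for 2–3 days. Halos measured to nearest 1 mm; triplicates, mean ± SD versus control strain.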

The subject of test [2] is Mycolicibacterium smegmatis. In words: Antimycobacterial activity against Mycobacterium smegmatis atR10 assessed as decrease in drug resistance development at 10 ug/disc after 2 to 3 days by paper disc method. In short, it runs like this: (§2)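 Mutant M. smegmatis strains were grown in Middlebrook 7H9/OADC/Tween/glycerol to OD600 1.2. Cultures were diluted 1:9:10 (culture:water:M290) and overlaid on M290 agar. Commercial or impregnated paper discs were applied and plates incubated 2–3 days at 37 °C. Inhibition halos were measured to 1 mm, run in triplicate, mean ± SD.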

For test [3], the system named is Mycolicibacterium smegmatis. Put plainly: Antimycobacterial activity against Mycobacterium smegmatis atR37 assessed as decrease in drug resistance development at 10 ug/disc after 2 to 3 days by paper disc method. An outline of the steps: as §1
The test system of test [4] is Mycolicibacterium smegmatis. In words: Antimycobacterial activity against Mycobacterium smegmatis atR33 assessed as decrease in drug resistance development at 10 ug/disc after 2 to 3 days by paper disc method. In short, it runs like this: as §2
Test [5] relates to Mycolicibacterium smegmatis. Put plainly: Antimycobacterial activity against Mycobacterium smegmatis atR19 assessed as decrease in drug resistance development at 2 ug/disc after 2 to 3 days by paper disc method. In short, it runs like this:
as §2

Test [6] has as its system Mycolicibacterium smegmatis. Put plainly: Antimycobacterial activity against Mycobacterium smegmatis atR2 assessed as decrease in drug resistance development at 2 ug/disc after 2 to 3 days by paper disc method. An outline of the steps:
as §2

In test [7] the test system is Mycolicibacterium smegmatis. In words: Antimycobacterial activity against Mycobacterium smegmatis atR40 assessed as decrease in drug resistance development at 2 ug/disc after 2 to 3 days by paper disc method. In short, it runs like this: as §1
Test [8] concerns Mycolicibacterium smegmatis. Put plainly: Antimycobacterial activity against Mycobacterium smegmatis atR1 assessed as decrease in drug resistance development at 100 ug/disc after 2 to 3 days by paper disc method. An outline of the steps:
as §2

For test [9], the system named is Mycolicibacterium smegmatis. Put plainly: Antimycobacterial activity against Mycobacterium smegmatis atR8 assessed as decrease in drug resistance development at 100 ug/disc after 2 to 3 days by paper disc method. An outline of the steps:
as §1

Test [10] relates to Mycolicibacterium smegmatis. Put plainly: Antimycobacterial activity against Mycobacterium smegmatis atR10 assessed as decrease in drug resistance development at 100 ug/disc after 2 to 3 days by paper disc method. In short, it runs like this:
as §2

In test [11] the test system is Mycolicibacterium smegmatis. Put plainly: Antimycobacterial activity against Mycobacterium smegmatis atR37 assessed as decrease in drug resistance development at 100 ug/disc after 2 to 3 days by paper disc method. In short, it runs like this: as §1
The test system of test [12] is Mycolicibacterium smegmatis. In words: Antimycobacterial activity against Mycobacterium smegmatis atR40 assessed as decrease in drug resistance development at 100 ug/disc after 2 to 3 days by paper disc method. In short, it runs like this: as §1
Test [13] has as its system Mycolicibacterium smegmatis. Put plainly: Antimycobacterial activity against Mycobacterium smegmatis atR11 assessed as decrease in drug resistance development at 100 ug/disc after 2 to 3 days by paper disc method. An outline of the steps: as §2
The test system of test [14] is Mycolicibacterium smegmatis. Put plainly: Antimycobacterial activity against Mycobacterium smegmatis atR2 assessed as decrease in drug resistance development at 100 ug/disc after 2 to 3 days by paper disc method. An outline of the steps:
as §2

The subject of test [15] is Mycolicibacterium smegmatis. Put plainly: Antimycobacterial activity against Mycobacterium smegmatis atR14 assessed as decrease in drug resistance development at 100 ug/disc after 2 to 3 days by paper disc method. An outline of the steps:
as §2

The source made the active and inactive calls. No cut-off for these calls is given here.

`C[C@@H](O)[C@H]1C(=O)N2C(C(=O)O)=C(SCCNC=N)C[C@H]12`: the outcome in test [1], in test [2], in test [3] and in test [4] was inactive.
In the case of `CC1COc2c(N3CCN(C)CC3)c(F)cc3c(=O)c(C(=O)O)cn1c23` (stereo not given), the outcome in test [5], in test [6] and in [7] was inactive.
As to `CO[C@H]1/C=C/O[C@@]2(C)Oc3c(C)c(O)c4c(O)c(c(/C=N/N5CCN(C)CC5)c(O)c4c3C2=O)NC(=O)/C(C)=C\C=C\[C@H](C)[C@H](O)[C@@H](C)[C@@H](O)[C@@H](C)[C@H](OC(C)=O)[C@@H]1C`, the result in test [8], in test [9], in test [10], in [13], in test [14] and in test [15] was inactive. Besides, the result in test [11] and in test [12] was Active.
